Experiments:
[1] = Selectivity for HCV NS3 protease over human neutrophil elastase
Hepatitis C virus = test: Antiviral activity against HCV RNA replication in human hepatoma cells by replicon assay; type: functional, organism-based, Hepacivirus hominis
[2] = Binding affinity to HCV NS3 protease by spectrophotometry; parameters: species or system Hepacivirus hominis
Summary of the method: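 Continuous assay with NS4A-tethered single-chain NS3 serine protease, read out chromogenically. Affinity reported as Ki*.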

| Ratio [1] | EC90 (Hepatitis C virus; read-out: EC90) [nM] | Ki [2] [nM] | EC90 (Hepatitis C virus) [nM] | Structure (SMILES) |
| --- | --- | --- | --- | --- |
| 2200 | 350 | 14 | – | CC(C)(C)NC(=O)N[C@H](C(=O)N1C[C@H]2[C@@H]([C@H]1C(=O)NC(CC1CCC1)C(=O)C(N)=O)C2(C)C)C(C)(C)C (some centres undefined) [BOCEPREVIR] |
| 1400 | – | 7 | 40 | C=CCNC(=O)C(=O)[C@@H]1CCCCCCCO[C@@H](C)[C@H](NC(=O)N[C@H](CN2C(=O)CC(C)(C)CC2=O)C(C)(C)C)C(=O)N2C[C@H]3[C@@H]([C@H]2C(=O)N1)C3(C)C |
| – | – | 670 | – | CC(C)(C)OC(=O)N[C@H]1CS(=O)(=O)CCCCCCC[C@@H](C(=O)C(=O)NC2CC2)NC(=O)[C@@H]2[C@@H]3[C@H](CN2C1=O)C3(C)C |
| – | – | 150 | – | C=CCNC(=O)C(=O)[C@@H]1CCCCCCCOC[C@H](NC(=O)OC(C)(C)C)C(=O)N2C[C@H]3[C@@H]([C@H]2C(=O)N1)C3(C)C |
| – | – | 660 | – | C=CCNC(=O)C(=O)[C@@H]1CCCCNC(=O)OCCC[C@H](NC(=O)OC(C)(C)C)C(=O)N2C[C@H]3[C@@H]([C@H]2C(=O)N1)C3(C)C |
| 300 | 50 | 7 | – | C=CCNC(=O)C(=O)[C@@H]1CCCCCCCOC[C@H](NC(=O)N[C@H](CN2C(=O)CC(C)(C)CC2=O)C(C)(C)C)C(=O)N2C[C@H]3[C@@H]([C@H]2C(=O)N1)C3(C)C |
| 160 | 160 | 21 | – | C=CCNC(=O)C(=O)[C@@H]1CCCCCCCOC[C@H](NC(=O)N[C@H](CN2CCCCC2=O)C(C)(C)C)C(=O)N2C[C@H]3[C@@H]([C@H]2C(=O)N1)C3(C)C |
| 2800 | 30 | 3 | – | C=CCNC(=O)C(=O)[C@@H]1CCCCCCCO[C@@H](C)[C@H](NC(=O)N[C@H](CN2C(=O)C3CCC(C3)C2=O)C(C)(C)C)C(=O)N2C[C@H]3[C@@H]([C@H]2C(=O)N1)C3(C)C |
| 140 | 100 | 21 | – | C=CCNC(=O)C(=O)[C@@H]1CCCCCCCOC[C@H](NC(=O)N[C@H](CN2CCC(C)(C)CC2=O)C(C)(C)C)C(=O)N2C[C@H]3[C@@H]([C@H]2C(=O)N1)C3(C)C |
| 1500 | 30 | 3 | – | C=CCNC(=O)C(=O)[C@@H]1CCCCCCCOC[C@H](NC(=O)N[C@H](CN2C(=O)C3CCC(C3)C2=O)C(C)(C)C)C(=O)N2C[C@H]3[C@@H]([C@H]2C(=O)N1)C3(C)C |
| – | – | 250 | – | CC(C)(C)OC(=O)N[C@@H]1C(=O)N2C[C@H]3[C@@H]([C@H]2C(=O)N[C@H](C(=O)C(N)=O)CCCCCCCCCC1(C)C)C3(C)C |
| 9 | – | 160 | – | C=CCNC(=O)C(=O)[C@@H]1CCCCCCCOC[C@H](NC(=O)N[C@H](C(=O)C2CC2)C2CCCCC2)C(=O)N2C[C@H]3[C@@H]([C@H]2C(=O)N1)C3(C)C |
| – | – | 36 | – | C=CCNC(=O)C(=O)[C@@H]1CCCCCCCCC[C@H](NC(=O)OC(C)(C)C)C(=O)N2C[C@H]3[C@@H]([C@H]2C(=O)N1)C3(C)C |
| 1100 | 60 | 6 | – | C=CCNC(=O)C(=O)[C@@H]1CCCCCCCO[C@@H](C)[C@H](NC(=O)N[C@H](CN2C(=O)CN(C)CC2=O)C(C)(C)C)C(=O)N2C[C@H]3[C@@H]([C@H]2C(=O)N1)C3(C)C |
| 350 | – | 18 | – | C=CCNC(=O)C(=O)[C@@H]1CCCCCCCOC[C@H](NC(=O)N[C@H](CN(C)S(=O)(=O)CC)C(C)(C)C)C(=O)N2C[C@H]3[C@@H]([C@H]2C(=O)N1)C3(C)C |
| 300 | 80 | 15 | – | C=CCNC(=O)C(=O)[C@@H]1CCCCCCCOC[C@H](NC(=O)N[C@H](CN2C(=O)CN(C)CC2=O)C(C)(C)C)C(=O)N2C[C@H]3[C@@H]([C@H]2C(=O)N1)C3(C)C |
| – | – | 320 | – | C=CCNC(=O)C(=O)[C@@H]1CCCCCCC(=O)CC[C@H](NC(=O)OC(C)(C)C)C(=O)N2C[C@H]3[C@@H]([C@H]2C(=O)N1)C3(C)C |
| 100 | 150 | 14 | – | C=CCNC(=O)C(=O)[C@@H]1CCCCCCCOC[C@H](NC(=O)N[C@H](CN(C)S(=O)(=O)c2cccs2)C(C)(C)C)C(=O)N2C[C@H]3[C@@H]([C@H]2C(=O)N1)C3(C)C |
| – | – | 400 | – | C=CCNC(=O)C(=O)[C@@H]1CCCCCCCOC[C@H](NC=O)C(=O)N2C[C@H]3[C@@H]([C@H]2C(=O)N1)C3(C)C |
| 1300 | 60 | 8 | – | C=CCNC(=O)C(=O)[C@@H]1CCCCCCCO[C@@H](C)[C@H](NC(=O)N[C@H](CN2CCC(C)(C)CC2=O)C(C)(C)C)C(=O)N2C[C@H]3[C@@H]([C@H]2C(=O)N1)C3(C)C |
